Measured values collected from several papers.
Lines come from different studies, so protocols differ. pIC50: −log10 of the molar value.
CYP2C9: Cytochrome P450 2C9 (CYP2C9, Homo sapiens, UniProt P11712)
CYP2C8: Cytochrome P450 2C8 (CYP2C8, Homo sapiens, UniProt P10632)

For Cc1ccc(OCC(=O)N[C@@H](Cc2c[nH]c3ccccc23)C(=O)OC(C)C)cc1, the half-life was > 300 min (chemical stability; simulated intestinal fluid).
With COc1cc(Cn2nc(-c3ccc(CO)o3)c3ccccc32)ccn1 the half-life was 7 min (metabolic stability; rat, liver microsomes; 1 µM, pH 7.4).
With Cc1cccc(-c2nnc(N[C@@H](Cc3ccc(C#N)cc3)C(=O)N3CCc4ccccc43)o2)c1 the half-life was 18 min (metabolic stability; rat, liver microsomes; 10 µM, pH 7.4).
CC(C)(O)[C@@H]1CC[C@](C)([C@H]2[C@@H](O)C[C@@]3(C)[C@@H]4C[C@H](O[C@@H]5O[C@H](CO)[C@@H](O)[C@H](O)[C@H]5O)[C@H]5C(C)(C)[C@@H](O[C@@H]6OC[C@@H](O)[C@H](O)[C@H]6O)CC[C@@]56C[C@@]46CC[C@]23C)O1 gave a pIC50 of < 3.70 (CYP2C9; enzyme activity, inhibitor; human, liver microsomes).
For NCc1ccc(-c2nn(Cc3ccncc3)c3ccccc23)o1, the bioavailability was 15% (male CD-1 mouse, plasma; oral, 10 mg/kg).
CSc1ccccc1C(=O)NCCn1cc(C(=O)NCc2cccc(C)n2)c(=O)c2cc3c(cc21)OC(F)(F)O3 gave a pIC50 of < 4.00 (CYP2C8; enzyme activity, inhibitor; human, liver microsomes; 20 min, without NADPH, with preincubation).
The half-life of N#Cc1ccc(C[C@@H](Nc2c(Nc3ccc(F)cc3)c(=O)c2=O)C(=O)N2CCc3ccccc32)cc1 is reported as 15 min (metabolic stability; rat, liver microsomes; 10 µM, pH 7.4).
The half-life of C=C(F)C(=O)N1CCN(c2nc(OC[C@@H]3CCCN3C)nc3c2CCN(c2cccc4cccc(Cl)c24)C3)C[C@@H]1CC#N is reported as 520 min (chemical stability, HPLC; glutathione solution; 5 µM, pH 7.4).
CN(C)C(=O)c1cc2cnc(Nc3ccc(-c4ccc5c(=O)cc(N6CCOCC6)oc5c4)cc3)nc2n1C1CCCC1.Cl has an AUC of 7810 ng·h/mL (BALB/c mouse, plasma; oral, 20 mg/kg).
With OCc1ccc(-c2nn(Cc3ccccc3)c3ccccc23)o1 the half-life was 6 min (metabolic stability; rat, liver microsomes; 1 µM, pH 7.4).
For CSc1ccccc1C(=O)NCCn1cc(C(=O)NCc2cccc(C)n2)c(=O)c2cc3c(cc21)OCO3, the pIC50 was < 4.00 (CYP2C8; enzyme activity, inhibitor; human, liver microsomes; 20 min, without NADPH, with preincubation).
The pIC50 of CC(=O)O[C@H]1[C@H](O[C@H]2CC[C@]34C[C@]35CC[C@]3(C)[C@@H]([C@@]6(C)CC[C@@H](C(C)(C)O)O6)[C@@H](O)C[C@@]3(C)[C@@H]5C[C@H](O[C@@H]3O[C@H](CO)[C@@H](O)[C@H](O)[C@H]3O)[C@H]4C2(C)C)OC[C@@H](OC(C)=O)[C@@H]1O is reported as 3.93 (CYP2C9; enzyme activity, inhibitor; human, liver microsomes).
